From ChEMBL document CHEMBL4312005, “Optimization of pyrrolizine-based Schiff bases with 4-thiazolidinone motif: Design, synthesis and investigation of cytotoxicity and anti-inflammatory potency” (Eur J Med Chem, 2020)

Legend:
MCF7 [1] = assay: Antiproliferative activity against human MCF7 cells assessed as reduction in cell growth incubated for 72 hrs by MTT assay; format: functional, cell-based; details: MCF7, 72 h
Summary of the method: (§1)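 MTT assay on MCF-7, A2780, HT29 and normal MRC5 fibroblast lines (ATCC) grown in DMEM with 10% FBS. Cells exposed to compounds for 72 h, then reduced MTT read at 570 nm.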

[2] = Selectivity index, ratio of IC50 for cytotoxicity against human MRC5 cells to IC50 for antiproliferative activity against human A2780 cells; details: MRC5 cells versus A2780 cells
MCF7 [3] = assay: Antiproliferative activity against human MCF7 cells assessed as cell viability at 5 uM incubated for 48 hrs by MTT assay (reference value: 100 %); format: functional; details: MCF7, 48 h, read-out: Activity
Summary of the method: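 Preliminary single-dose screen by MTT assay. MCF-7 cells grown in DMEM/10% FBS were exposed to 5 μM compound for 48 h, and growth% was determined. Values are mean ± S.D., n = 6.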

HT-29 = assay: Antiproliferative activity against human HT-29 cells assessed as reduction in cell growth incubated for 72 hrs by MTT assay; format: functional, cell-based; details: HT-29, 72 h; summary of the method: as §1
[4] = Selectivity index, ratio of IC50 for cytotoxicity against human MRC5 cells to IC50 for antiproliferative activity against human HT-29 cells; details: MRC5 cells versus HT-29 cells
[5] = biological target: Prostaglandin G/H synthase 1 (Homo sapiens, UniProt P23219); assay: Inhibition of human COX1 using arachidonic acid as substrate incubated for 2 mins by ELISA method
Chain of Prostaglandin G/H synthase 1 (P23219 whole entry): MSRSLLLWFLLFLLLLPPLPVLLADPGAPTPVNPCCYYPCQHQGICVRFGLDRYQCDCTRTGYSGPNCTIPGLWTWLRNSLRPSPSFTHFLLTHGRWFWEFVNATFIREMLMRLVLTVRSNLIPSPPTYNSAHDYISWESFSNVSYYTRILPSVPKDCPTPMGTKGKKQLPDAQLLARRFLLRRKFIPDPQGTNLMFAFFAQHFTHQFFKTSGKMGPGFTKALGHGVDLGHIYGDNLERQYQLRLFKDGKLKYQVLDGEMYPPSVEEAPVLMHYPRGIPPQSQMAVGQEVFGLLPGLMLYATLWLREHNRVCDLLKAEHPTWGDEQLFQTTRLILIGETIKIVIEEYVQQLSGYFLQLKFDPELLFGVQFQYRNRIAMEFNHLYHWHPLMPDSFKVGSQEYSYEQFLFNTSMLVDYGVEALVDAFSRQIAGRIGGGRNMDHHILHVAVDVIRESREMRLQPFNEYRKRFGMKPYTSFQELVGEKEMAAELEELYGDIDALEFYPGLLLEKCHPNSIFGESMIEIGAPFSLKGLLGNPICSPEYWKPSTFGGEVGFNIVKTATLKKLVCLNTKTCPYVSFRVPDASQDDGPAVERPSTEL

[6] = Selectivity index, ratio of IC50 for cytotoxicity against human MRC5 cells to IC50 for antiproliferative activity against human MCF7 cells; details: MRC5 cells versus MCF7 cells
MRC5 = assay: Cytotoxicity against human MRC5 cells assessed as reduction in cell growth incubated for 72 hrs by MTT assay; format: cell-based; details: MRC5, 72 h; summary of the method: as §1
A2780 = assay: Antiproliferative activity against human A2780 cells assessed as reduction in cell growth incubated for 72 hrs by MTT assay; format: functional, cell-based; details: A2780, 72 h; summary of the method: as §1
MCF7 [7] = assay: Cell cycle arrest in human MCF7 cells assessed as S phase accumulation at 5 uM incubated for 24 hrs by propidium iodide based flow cytometry (reference value: 17.3 to 28.5 %); format: functional
MCF7 [8] = assay: Induction of apoptosis in human MCF7 cells assessed as late apoptotic cells at 5 uM incubated for 24 hrs by annexin V FITC and propidium iodide staining based flow cytometry (reference value: 0 to 2.5 %); format: functional
MCF7 [9] = assay: Cell cycle arrest in human MCF7 cells assessed as G2/M phase accumulation at 10 uM incubated for 24 hrs by propidium iodide based flow cytometry (reference value: 17.2 to 26.8 %); format: functional
MCF7 [10] = assay: Induction of apoptosis in human MCF7 cells assessed as necrotic cells at 1 uM incubated for 24 hrs by annexin V FITC and propidium iodide staining based flow cytometry (reference value: 4.1 to […]); format: functional
MCF7 [11] = assay: Induction of apoptosis in human MCF7 cells assessed as early apoptotic cells at 10 uM incubated for 24 hrs by annexin V FITC and propidium iodide staining based flow cytometry (reference value: 0 to 9 %); format: functional
MCF7 [12] = assay: Cell cycle arrest in human MCF7 cells assessed as subG1 accumulation at 1 uM incubated for 24 hrs by propidium iodide based flow cytometry (reference value: 0.6 to 3 %); format: functional
Rattus norvegicus [13] = assay: Antiinflammatory activity against albino rats assessed as inhibition of carrageenan-induced paw edema at 0.5 mmol, po measured after 4 hrs relative to control; format: functional
Summary of the method: (§2)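 Carrageenan rat paw edema (Winter method) in male and female adult albino rats (100-140 g). […] Swelling inhibition expressed as % of control at 2-4 h after carrageenan injection.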

MCF7 [14] = assay: Induction of apoptosis in human MCF7 cells assessed as late apoptotic cells at 1 uM incubated for 24 hrs by annexin V FITC and propidium iodide staining based flow cytometry (reference value: 0 to 2.5 %); format: functional
Rattus norvegicus [15] = assay: Antiinflammatory activity against albino rats assessed as inhibition of carrageenan-induced paw edema at 0.5 mmol, po measured after 2 hrs relative to control; format: functional; summary of the method: as §2
MCF7 [16] = assay: Cell cycle arrest in human MCF7 cells assessed as S phase accumulation at 10 uM incubated for 24 hrs by propidium iodide based flow cytometry (reference value: 17.3 to 28.5 %); format: functional
MCF7 [17] = assay: Cell cycle arrest in human MCF7 cells assessed as G1 accumulation at 5 uM incubated for 24 hrs by propidium iodide based flow cytometry (reference value: 49.6 to 55.1 %); format: functional
MCF7 [18] = assay: Induction of apoptosis in human MCF7 cells assessed as viable cells at 5 uM incubated for 24 hrs by annexin V FITC and propidium iodide staining based flow cytometry (reference value: 76 to 95.9 %); format: functional; details: MCF7, 24 h, read-out: Activity
MCF7 [19] = assay: Cell cycle arrest in human MCF7 cells assessed as G2/M phase accumulation at 5 uM incubated for 24 hrs by propidium iodide based flow cytometry (reference value: 17.2 to 26.8 %); format: functional
MCF7 [20] = assay: Induction of apoptosis in human MCF7 cells assessed as early apoptotic cells at 1 uM incubated for 24 hrs by annexin V FITC and propidium iodide staining based flow cytometry (reference value: 0 to 9 %); format: functional
MCF7 [21] = assay: Cell cycle arrest in human MCF7 cells assessed as G1 accumulation at 10 uM incubated for 24 hrs by propidium iodide based flow cytometry (reference value: 49.6 to 55.1 %); format: functional
MCF7 [22] = assay: Cell cycle arrest in human MCF7 cells assessed as S phase accumulation at 1 uM incubated for 24 hrs by propidium iodide based flow cytometry (reference value: 17.3 to 28.5 %); format: functional
MCF7 [23] = assay: Cell cycle arrest in human MCF7 cells assessed as subG1 accumulation at 10 uM incubated for 24 hrs by propidium iodide based flow cytometry (reference value: 0.6 to 3 %); format: functional
MCF7 [24] = assay: Induction of apoptosis in human MCF7 cells assessed as necrotic cells at 5 uM incubated for 24 hrs by annexin V FITC and propidium iodide staining based flow cytometry (reference value: 4.1 to […]); format: functional
MCF7 [25] = assay: Induction of apoptosis in human MCF7 cells assessed as early apoptotic cells at 5 uM incubated for 24 hrs by annexin V FITC and propidium iodide staining based flow cytometry (reference value: 0 to 9 %); format: functional
MCF7 [26] = assay: Induction of apoptosis in human MCF7 cells assessed as viable cells at 1 uM incubated for 24 hrs by annexin V FITC and propidium iodide staining based flow cytometry (reference value: 76 to 95.9 %); format: functional; details: MCF7, 24 h, read-out: Activity
MCF7 [27] = assay: Induction of apoptosis in human MCF7 cells assessed as viable cells at 10 uM incubated for 24 hrs by annexin V FITC and propidium iodide staining based flow cytometry (reference value: 76 to 95.9 %); format: functional; details: MCF7, 24 h, read-out: Activity
MCF7 [28] = assay: Cell cycle arrest in human MCF7 cells assessed as G1 accumulation at 1 uM incubated for 24 hrs by propidium iodide based flow cytometry (reference value: 49.6 to 55.1 %); format: functional
MCF7 [29] = assay: Induction of apoptosis in human MCF7 cells assessed as necrotic cells at 10 uM incubated for 24 hrs by annexin V FITC and propidium iodide staining based flow cytometry (reference value: 4.1 to […]); format: functional
MCF7 [30] = assay: Induction of apoptosis in human MCF7 cells assessed as late apoptotic cells at 10 uM incubated for 24 hrs by annexin V FITC and propidium iodide staining based flow cytometry (reference value: 0 to 2.5 %); format: functional
MCF7 [31] = assay: Cell cycle arrest in human MCF7 cells assessed as subG1 accumulation at 5 uM incubated for 24 hrs by propidium iodide based flow cytometry (reference value: 0.6 to 3 %); format: functional
MCF7 [32] = assay: Cell cycle arrest in human MCF7 cells assessed as G2/M phase accumulation at 1 uM incubated for 24 hrs by propidium iodide based flow cytometry (reference value: 17.2 to 26.8 %); format: functional

SMILES: N#Cc1c(/N=C/c2cccnc2)c(C(=O)Nc2ccc(Br)cc2)n2c1CCC2
- IC50 (MCF7 [1]): 11.3 µM
- selectivity ratio [2]: 1 to 10
- viability at 5 µM (MCF7 [3]): 81%
- IC50 (HT-29): 2.63 µM
- selectivity ratio [4]: 1 to 10
- IC50 [5]: > 100 µM
- selectivity ratio [6]: 1 to 10
- IC50 (MRC5): 25.6 µM
- IC50 (A2780): 23 µM

SMILES: CC/C=N/c1c(C#N)c2n(c1C(=O)Nc1ccc(C)cc1)CCC2
- IC50 (MCF7 [1]): 0.84 µM
- IC50 (HT-29): 0.61 µM
- IC50 [5]: 27.7 µM
- IC50 (MRC5): 0.56 µM
- IC50 (A2780): 3.88 µM

SMILES: N#Cc1c(/N=C/c2ccc(Cl)cc2)c(C(=O)Nc2ccc(Br)cc2)n2c1CCC2
- IC50 (MCF7 [1]): 6.03 µM
- selectivity ratio [2]: 2 to 52
- viability at 5 µM (MCF7 [3]): 73%
- IC50 (HT-29): 7.79 µM
- selectivity ratio [4]: 2 to 52
- IC50 [5]: > 100 µM
- selectivity ratio [6]: 2 to 52
- IC50 (MRC5): 13.8 µM
- IC50 (A2780): 8.3 µM

SMILES: N#Cc1c(/N=C/c2ccc(O)cc2)c(C(=O)Nc2ccc(Br)cc2)n2c1CCC2
- Activity (MCF7 [7]): 49.7%
- Activity (MCF7 [8]): 7.4%
- Activity (MCF7 [9]): 19.8%
- IC50 (MCF7 [1]): 0.49 µM
- Activity (MCF7 [10]): 14.3%
- selectivity ratio [2]: 2 to 52
- viability at 5 µM (MCF7 [3]): 69%
- Activity (MCF7 [11]): 5%
- Activity (MCF7 [12]): 0.4%
- inhibition (INH) (Rattus norvegicus [13]): 44.51%
- Activity (MCF7 [14]): 9.8%
- inhibition (INH) (Rattus norvegicus [15]): 28.15%
- Activity (MCF7 [16]): 51.9%
- Activity (MCF7 [17]): 28.9%
- IC50 (HT-29): 14.5 µM
- viability at 5 µM (MCF7 [18]): 66.3%
- selectivity ratio [4]: 2 to 52
- Activity (MCF7 [19]): 22%
- Activity (MCF7 [20]): 10.2%
- Activity (MCF7 [21]): 27.9%
- Activity (MCF7 [22]): 54.1%
- IC50 [5]: 72 µM
- Activity (MCF7 [23]): 0.8%
- Activity (MCF7 [24]): 17.8%
- Activity (MCF7 [25]): 8.6%
- viability at 1 µM (MCF7 [26]): 65.7%
- selectivity ratio [6]: 2 to 52
- IC50 (MRC5): 25 µM
- IC50 (A2780): 0.47 µM
- viability at 10 µM (MCF7 [27]): 69.2%
- Activity (MCF7 [28]): 31.7%
- Activity (MCF7 [29]): 20.6%
- Activity (MCF7 [30]): 5.2%
- Activity (MCF7 [31]): 0.4%
- Activity (MCF7 [32]): 14.2%

SMILES: CC/C=N/c1c(C#N)c2n(c1C(=O)Nc1ccc(Cl)cc1)CCC2
- IC50 (MCF7 [1]): 0.74 µM
- inhibition (INH) (Rattus norvegicus [13]): 24.06%
- inhibition (INH) (Rattus norvegicus [15]): 19.17%
- IC50 (HT-29): 1.02 µM
- IC50 [5]: 15.6 µM
- IC50 (MRC5): 0.17 µM
- IC50 (A2780): 0.58 µM

SMILES: N#Cc1c(/N=C/c2ccccc2)c(C(=O)Nc2ccc(Br)cc2)n2c1CCC2
- IC50 (MCF7 [1]): 0.5 µM
- selectivity ratio [2]: 2 to 52
- viability at 5 µM (MCF7 [3]): 73%
- IC50 (HT-29): 2.97 µM
- selectivity ratio [4]: 2 to 52
- IC50 [5]: > 100 µM
- selectivity ratio [6]: 2 to 52
- IC50 (MRC5): 9 µM
- IC50 (A2780): 4.16 µM

SMILES: CC/C=N/c1c(C#N)c2n(c1C(=O)Nc1ccccc1)CCCC2
- IC50 (MCF7 [1]): 1.43 µM
- IC50 (HT-29): 0.14 µM
- IC50 [5]: 27.2 µM
- IC50 (MRC5): 1.53 µM
- IC50 (A2780): 15.6 µM
